Measurements from ChEMBL document CHEMBL5107948, “Activity-based protein profiling reveals deubiquitinase and aldehyde dehydrogenase targets of a cyanopyrrolidine probe” (RSC Med Chem, 2021).
The source made the active and inactive calls. The rule behind the calls is not given here.

Assays:
Assay type in all cases: cell-based
[1] = target: T1, Glutamine amidotransferase-like class 1 domain-containing protein 3, mitochondrial (Homo sapiens) (UniProt P0DPI2); experiment: Binding affinity to GATD3A in human HEK293 cells at 130 to 500 nM in presence of ABP MT16-205 by LFQ-NanoLC-MS/MS analysis; details: dose 130-500 nM, DDE = dose-dependent effect
T1 sequence (whole entry): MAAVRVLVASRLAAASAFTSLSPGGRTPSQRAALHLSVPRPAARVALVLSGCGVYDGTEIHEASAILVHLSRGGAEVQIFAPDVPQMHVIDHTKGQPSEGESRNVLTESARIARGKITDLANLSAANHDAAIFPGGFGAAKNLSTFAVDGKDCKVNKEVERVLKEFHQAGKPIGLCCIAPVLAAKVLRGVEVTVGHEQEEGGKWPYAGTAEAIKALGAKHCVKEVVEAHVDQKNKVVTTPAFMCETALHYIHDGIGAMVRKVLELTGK
In short: (§1)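 Competition format: HEK293 cells pre-treated 1 h with competitor or DMSO, then exposed to ABP MT16-205. Lysis in PBS/Triton/SDS buffer, AzRB click ligation, NeutrAvidin pulldown, on-bead TCEP/chloroacetamide treatment and overnight tryptic digestion. Label-free LC-MS/MS; two-sample t-test versus control (n=3, permutation FDR 0.01, S0=1).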

[2] = target: 4-trimethylaminobutyraldehyde dehydrogenase (Homo sapiens) (UniProt P49189); experiment: Binding affinity to ALDH9A1 in human HEK293 cells at 130 to 500 nM in presence of ABP MT16-205 by LFQ-NanoLC-MS/MS analysis; details: dose 130-500 nM, DDE = dose-dependent effect; in short: as §1
[3] = target: Ubiquitin carboxyl-terminal hydrolase isozyme L1 (Homo sapiens) (UniProt P09936); experiment: Binding affinity to UCHL1 in human HEK293 cells at 40 nM incubated for 3 hrs by In-gel fluorescence analysis
In short: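 HEK293 cells given 10–2500 nM ABP for 3, 6 or 18 h. Lysates clicked to AzTB, mixed with Laemmli buffer at 0.31% v/v final BME for 5 min without boiling, resolved on 12% acrylamide gels, imaged by in-gel TAMRA fluorescence.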

[4] = target: Ubiquitin carboxyl-terminal hydrolase isozyme L1 (Homo sapiens) (UniProt P09936); experiment: Binding affinity to UCHL1 in human HEK293 cells at 31 nM by TAMRA labelled pulldown based immunoblotting analysis
In short: (§2)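 HEK293 cells treated with ABP; lysate (150 µg) CuAAC-ligated to AzTB, precipitated, resuspended. 100 µg incubated with streptavidin magnetic beads 2 h RT, washed with 0.2% SDS/PBS, eluted by boiling 10 min at 95 °C. Eluates run on SDS-PAGE and read by TAMRA in-gel fluorescence or by immunoblot on nitrocellulose with HRP chemiluminescence.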

[5] = target: Ubiquitin carboxyl-terminal hydrolase isozyme L1 (Homo sapiens) (UniProt P09936); experiment: Binding affinity to UCHL1 in human HEK293 cells at 31 nM by TAMRA labelled pulldown based In-gel fluorescence analysis; in short: as §2
[6] = target: T1, Glutamine amidotransferase-like class 1 domain-containing protein 3, mitochondrial (Homo sapiens); experiment: Binding affinity to GATD3A in human HEK293 cells assessed as fold change at 30 nM incubated for 3 to 18 hrs by LFQ-chemical proteomics analysis; details: time 3-18 hrs
In short: (§3)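 HEK293 cells exposed to alkyne ABP or DMSO for 3, 6 or 18 h, washed, lysed in PBS/1% Triton X-100/0.1% SDS. Lysates (400 µg, biological triplicates) CuAAC-ligated to AzRB (100 µM, CuSO4 1 mM, TCEP 1 mM, TBTA 100 µM, 1 h RT). NeutrAvidin enrichment, on-bead TCEP/CAA reduction-alkylation, overnight trypsin digest at 37 °C, LC-MS/MS label-free quantification. Two-sample t-test against DMSO (n=3, permutation FDR 0.01, S0=1).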

[7] = target: T1, Glutamine amidotransferase-like class 1 domain-containing protein 3, mitochondrial (Homo sapiens); experiment: Binding affinity to GATD3A in human HEK293 cells assessed as fold change at 130 nM incubated for 3 to 6 hrs by LFQ-chemical proteomics analysis; details: time 3-6 hrs; in short: as §3
[8] = target: Ubiquitin carboxyl-terminal hydrolase isozyme L1 (Homo sapiens) (UniProt P09936); experiment: Binding affinity to UCHL1 in human HEK293 cells assessed as fold change at 130 nM incubated for 3 to 6 hrs by LFQ-chemical proteomics analysis; details: time 3-6 hrs; in short: as §3
[9] = target: 4-trimethylaminobutyraldehyde dehydrogenase (Homo sapiens) (UniProt P49189); experiment: Binding affinity to ALDH9A1 in human HEK293 cells assessed as fold change at 130 nM incubated for 3 to 6 hrs by LFQ-chemical proteomics analysis; details: time 3-6 hrs; in short: as §3

Chain of Ubiquitin carboxyl-terminal hydrolase isozyme L1 (Homo sapiens) (P09936 whole entry, looked up): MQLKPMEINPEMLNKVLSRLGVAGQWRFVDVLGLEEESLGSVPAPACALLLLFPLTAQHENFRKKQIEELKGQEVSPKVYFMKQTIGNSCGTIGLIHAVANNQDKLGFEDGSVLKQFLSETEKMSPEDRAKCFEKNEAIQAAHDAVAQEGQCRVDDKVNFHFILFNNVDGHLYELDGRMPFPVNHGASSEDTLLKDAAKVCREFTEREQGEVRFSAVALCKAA
Chain of 4-trimethylaminobutyraldehyde dehydrogenase (Homo sapiens) (P49189 whole entry): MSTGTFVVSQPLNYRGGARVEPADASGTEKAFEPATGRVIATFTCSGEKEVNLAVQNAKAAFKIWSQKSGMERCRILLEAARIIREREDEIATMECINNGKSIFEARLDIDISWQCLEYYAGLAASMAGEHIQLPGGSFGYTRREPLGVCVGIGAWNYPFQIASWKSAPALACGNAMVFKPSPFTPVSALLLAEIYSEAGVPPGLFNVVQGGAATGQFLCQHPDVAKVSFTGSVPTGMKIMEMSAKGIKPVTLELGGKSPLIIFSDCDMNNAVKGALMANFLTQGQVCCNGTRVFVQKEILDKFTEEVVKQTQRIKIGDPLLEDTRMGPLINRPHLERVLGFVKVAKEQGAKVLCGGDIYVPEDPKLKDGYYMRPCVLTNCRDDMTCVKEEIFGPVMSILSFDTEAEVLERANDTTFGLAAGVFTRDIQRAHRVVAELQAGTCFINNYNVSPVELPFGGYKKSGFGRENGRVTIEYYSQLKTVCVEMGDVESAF

Activity [1]	Activity [2]	Activity [3]	Activity [4]	Activity [5]	fold change (FC) [6]	fold change (FC) [7]	fold change (FC) [8]	fold change (FC) [9]	Structure (SMILES)
Dde	Dde								N#CN1CC[C@H](C(=O)Nc2ncc(-c3ccccc3)s2)C1
		Active	Active	Active	> 16	> 64	> 64	> 64	C#Cc1ccc(-c2cnc(NC(=O)[C@H]3CCN(C#N)C3)s2)cc1
